Reference: ChEMBL document CHEMBL3808280, “GroEL/ES inhibitors as potential antibiotics” (Bioorg Med Chem Lett, 2016)

Assays:
HEK293 = test: Cytotoxicity against HEK293 cells assessed as reduction in cell viability after 48 hrs by alamar blue assay; type: cell-based; conditions: Homo sapiens, HEK293, 48 h
E. coli GroEL/ES [1] = molecular target: T1, E. coli GroEL/ES (Escherichia coli, UniProt P0A6F5); test: Inhibition of Escherichia coli GroEL/GroES using Escherichia coli GroEL expressed in Escherichia coli DH5alpha cells and Escherichia coli GroES expressed in Escherichia coli BL21(DE3) cells assessed as inhibition of denatured rhodanese refolding by measuring reduction in thiocyanate production incubated for 60 mins by micro plate reader analysis
T1 sequence (P0A6F5 whole entry, looked up): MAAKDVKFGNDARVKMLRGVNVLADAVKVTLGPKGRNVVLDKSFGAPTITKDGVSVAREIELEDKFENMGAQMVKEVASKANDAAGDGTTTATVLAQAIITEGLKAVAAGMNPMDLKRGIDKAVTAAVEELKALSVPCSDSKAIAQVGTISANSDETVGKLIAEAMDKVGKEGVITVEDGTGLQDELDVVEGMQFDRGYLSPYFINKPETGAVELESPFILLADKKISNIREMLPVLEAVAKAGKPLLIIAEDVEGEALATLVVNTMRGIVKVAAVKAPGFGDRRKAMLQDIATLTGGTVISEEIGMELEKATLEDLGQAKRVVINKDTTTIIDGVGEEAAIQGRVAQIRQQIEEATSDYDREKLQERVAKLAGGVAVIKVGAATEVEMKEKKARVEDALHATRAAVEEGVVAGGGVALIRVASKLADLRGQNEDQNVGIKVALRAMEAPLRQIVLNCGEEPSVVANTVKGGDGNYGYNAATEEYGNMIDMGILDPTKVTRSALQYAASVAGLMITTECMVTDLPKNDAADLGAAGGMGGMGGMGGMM
In short: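 Urea-denatured rhodanese bound to GroEL/GroES in folding buffer containing thiosulfate. After 60 min at 37°C, thiocyanate reaction (KCN, thiosulfate, phosphate) run, then formaldehyde quench and ferric nitrate added. Fe(SCN)3 read at 460 nm after 15 min RT, with protein-free baseline plates.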

[2] = system: Klebsiella pneumoniae subsp. pneumoniae; test: Antibacterial activity against multidrug resistant Klebsiella pneumoniae subsp. pneumoniae NCTC 9633 (ATCC 13883) assessed as reduction in bacterial growth incubated for 6 to 8 hrs; type: functional, organism-based
In short: (§1)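 Broth proliferation assay. S. aureus and MRSA grown in ATCC Medium 18, other pathogens in Brain Heart Infusion. Stagnant incubation at 37°C under breathable seal. OD600 read at mid-log (6-8 h) and corrected with bacteria-free baseline plates. EC50 by variable-slope nonlinear fit, at least triplicate.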

E. coli GroEL/ES [3] = molecular target: T1, E. coli GroEL/ES; test: Inhibition of Escherichia coli GroEL/GroES using Escherichia coli GroEL expressed in Escherichia coli DH5alpha cells and Escherichia coli GroES expressed in Escherichia coli BL21(DE3) cells assessed as inhibition of denatured pig heart MDH refolding by measuring reduction in NADH production incubated for 60 mins by micro plate reader analysis
In short: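 Denatured MDH (guanidine-HCl/DTT, 30 min RT) bound to GroEL with GroES in Tris pH 7.4, KCl, MgCl2, DTT buffer. 60 min at 37°C, EDTA quench to 100 mM. Refolded MDH activity read with mesoxalate/NADH at 340 nm. Log-averaged IC50 from replicates.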

[4] = Cytotoxicity against human THLE3 cells assessed as reduction in cell viability after 48 hrs by alamar blue assay; type: cell-based; conditions: THLE3, 48 h
Enterococcus faecium = test: Antibacterial activity against multidrug resistant Enterococcus faecium NCTC 7171 (ATCC 19434) assessed as reduction in bacterial growth incubated for 6 to 8 hrs; type: functional, organism-based; in short: as §1
HSP60/HSP10 [5] = molecular target: T2, HSP60/HSP10 (Homo sapiens, UniProt P10809); test: Inhibition of human HSP60/HSP10 expressed in Escherichia coli Rosetta2(DE3) cells assessed as inhibition of denatured pig heart MDH refolding by measuring reduction in NADH production incubated for 60 mins by micro plate reader analysis
T2 sequence (P10809 whole entry): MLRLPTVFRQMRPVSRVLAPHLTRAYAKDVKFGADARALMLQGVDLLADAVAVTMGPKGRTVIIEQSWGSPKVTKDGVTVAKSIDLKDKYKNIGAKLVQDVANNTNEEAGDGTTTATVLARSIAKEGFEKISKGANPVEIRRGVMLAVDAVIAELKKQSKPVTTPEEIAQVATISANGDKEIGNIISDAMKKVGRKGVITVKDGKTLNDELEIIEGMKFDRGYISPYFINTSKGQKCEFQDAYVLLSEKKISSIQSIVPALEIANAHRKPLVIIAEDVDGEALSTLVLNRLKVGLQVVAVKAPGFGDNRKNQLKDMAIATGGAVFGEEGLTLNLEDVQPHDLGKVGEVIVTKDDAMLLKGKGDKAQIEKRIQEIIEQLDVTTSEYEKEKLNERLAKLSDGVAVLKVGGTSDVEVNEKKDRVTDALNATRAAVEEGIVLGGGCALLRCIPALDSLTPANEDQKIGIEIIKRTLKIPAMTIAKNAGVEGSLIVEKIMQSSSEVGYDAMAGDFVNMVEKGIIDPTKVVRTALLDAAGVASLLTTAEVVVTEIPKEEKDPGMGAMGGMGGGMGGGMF
T2 sequence (P61604 whole entry, further chain): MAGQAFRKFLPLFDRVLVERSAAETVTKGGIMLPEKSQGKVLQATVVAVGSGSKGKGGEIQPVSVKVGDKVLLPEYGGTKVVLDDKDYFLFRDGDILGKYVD
In short: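 Pig heart MDH was denatured in guanidine-HCl (dMDH) and complexed with HSP60, then HSP10, in Tris pH 7.4/KCl/MgCl2/DTT buffer. EDTA quench (100 mM final); refolded MDH activity was followed with mesoxalate/NADH at 340 nm.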

Staphylococcus aureus [6] = test: Antibacterial activity against methicillin susceptible Staphylococcus aureus subsp. aureus Seattle 1945 (ATCC 25923) assessed as reduction in bacterial growth incubated for 6 to 8 hrs
Escherichia coli [7] = test: Antibacterial activity against Escherichia coli SM101 assessed as reduction in bacterial growth incubated for 12 hrs by UV-Vis spectrophotometric analysis; type: functional, organism-based; conditions: SM101, 12 h
HSP60/HSP10 [8] = molecular target: T2, HSP60/HSP10; test: Inhibition of human HSP60/HSP10 expressed in Escherichia coli Rosetta2(DE3) cells assessed as reduction in denatured pig heart MDH ATPase activity by malachite green dye based assay
E. coli GroEL/ES [9] = molecular target: T1, E. coli GroEL/ES; test: Inhibition of Escherichia coli GroEL/GroES using Escherichia coli GroEL expressed in Escherichia coli DH5alpha cells and Escherichia coli GroES expressed in Escherichia coli BL21(DE3) cells assessed as reduction in pig heart native refolded MDH-mediated NADH production by micro plate reader analysis
In short: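 Native MDH counter-screen. GroEL/ES-dMDH refolding run 60 min at 37°C, then EDTA-quenched without compound. IC50 averaged from at least triplicate.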

Pseudomonas aeruginosa = test: Antibacterial activity against multidrug resistant Pseudomonas aeruginosa NCTC 10332 (ATCC 10145) assessed as reduction in bacterial growth incubated for 6 to 8 hrs; type: functional, organism-based; in short: as §1
Escherichia coli [10] = test: Antibacterial activity against acrB-deficient Escherichia coli MC4100 assessed as reduction in bacterial growth incubated for 6 to 8 hrs; type: functional, organism-based
Bacillus subtilis = test: Antibacterial activity against Bacillus subtilis 168 assessed as reduction in bacterial growth incubated for 6 to 8 hrs; type: functional, organism-based; conditions: subsp. subtilis str. 168
Escherichia coli [11] = test: Antibacterial activity against Escherichia coli DH5alpha assessed as reduction in bacterial growth incubated for 6 to 8 hrs; type: functional, organism-based; conditions: DH5[alpha]
Enterobacter cloacae = test: Antibacterial activity against multidrug resistant Enterobacter cloacae subsp. cloacae CDC 442-68 (ATCC 13047) assessed as reduction in bacterial growth incubated for 6 to 8 hrs; type: functional, organism-based; in short: as §1
E. coli GroEL/ES [12] = molecular target: T1, E. coli GroEL/ES; test: Inhibition of Escherichia coli GroEL/GroES using Escherichia coli GroEL expressed in Escherichia coli DH5alpha cells and Escherichia coli GroES expressed in Escherichia coli BL21(DE3) cells assessed as reduction in native refolded rhodanese-mediated thiocyanate production by micro plate reader analysis
Acinetobacter baumannii = test: Antibacterial activity against multidrug resistant Acinetobacter baumannii 2208 (ATCC 19606) assessed as reduction in bacterial growth incubated for 6 to 8 hrs; type: functional; in short: as §1
Staphylococcus aureus [13] = test: Antibacterial activity against methicillin resistant Staphylococcus aureus subsp. aureus HPV107 (ATCC BAA-44) assessed as reduction in bacterial growth incubated for 6 to 8 hrs; type: functional, organism-based; in short: as §1
E. coli GroEL/ES [14] = molecular target: T1, E. coli GroEL/ES; test: Inhibition of Escherichia coli GroEL/GroES using Escherichia coli GroEL expressed in Escherichia coli DH5alpha cells and Escherichia coli GroES expressed in Escherichia coli BL21(DE3) cells assessed as reduction in denatured pig heart MDH ATPase activity by malachite green dye based assay

Compound | EC50 (HEK293) | IC50 (E. coli GroEL/ES [1]) | EC50 [2] | IC50 (E. coli GroEL/ES [3]) | EC50 [4] | EC50 (Enterococcus faecium) | IC50 (HSP60/HSP10 [5]) | EC50 (Staphylococcus aureus [6]) | EC50 (Escherichia coli [7]) | IC50 (HSP60/HSP10 [8]) | IC50 (E. coli GroEL/ES [9]) | EC50 (Pseudomonas aeruginosa) | EC50 (Escherichia coli [10]) | EC50 (Bacillus subtilis) | EC50 (Escherichia coli [11]) | EC50 (Enterobacter cloacae) | IC50 (E. coli GroEL/ES [12]) | EC50 (Acinetobacter baumannii) | EC50 (Staphylococcus aureus [13]) | IC50 (E. coli GroEL/ES [14])
CNC(=O)Oc1c(Br)cc2sc(=O)oc2c1Br | > 100 µM | 0.89 µM | > 100 µM | 2.6 µM | > 100 µM | > 100 µM | 1.8 µM | 45 µM | > 100 µM | > 250 µM | > 62.5 µM | > 100 µM | > 100 µM | 43 µM | > 100 µM | > 100 µM | 5.3 µM | > 100 µM | 74 µM | > 250 µM
COC(=O)c1ccc(-c2ccc(/C=C3/SC(=S)NC3=O)o2)cc1 | 44 µM | 3 µM | > 100 µM | 4.8 µM | 41 µM | > 100 µM | 16 µM | 13 µM | 7.6 µM | > 250 µM | > 62.5 µM | > 100 µM | > 100 µM | 16 µM | > 100 µM | > 100 µM | 8.1 µM | > 100 µM | 1.5 µM | > 250 µM
Nc1ccc(Nc2nc(-c3ccc(O)c(O)c3)cs2)cc1 | 98 µM | 1.7 µM | > 100 µM | 2.7 µM | > 100 µM | > 100 µM | 10 µM | > 100 µM | 84 µM | > 250 µM | > 62.5 µM | > 100 µM | > 100 µM | > 100 µM | > 100 µM | > 100 µM |  | 81 µM | > 100 µM | > 250 µM
O=C(Nc1ccc2nc(-c3ccco3)c(-c3ccco3)nc2c1)N1CCCC1 | > 100 µM | 2.4 µM | > 100 µM | 4.7 µM | > 100 µM | > 100 µM | 13 µM | > 100 µM | > 100 µM | > 250 µM | > 62.5 µM | > 100 µM | > 100 µM | > 100 µM | > 100 µM | > 100 µM | 2.1 µM | > 100 µM | > 100 µM | 
COc1ccc(C(=O)N/N=C/c2ccc(O)c3ncccc23)cc1 | 7.7 µM | 18 µM | 95 µM | 31 µM | 15 µM | > 100 µM | > 100 µM | > 100 µM | 19 µM | > 250 µM | > 62.5 µM | > 100 µM | > 100 µM | 83 µM | > 100 µM | > 100 µM | 52 µM | 32 µM | 56 µM | 
CNC(=O)Nc1ccc2nc(-c3ccco3)c(-c3ccco3)nc2c1 | > 100 µM | 2.5 µM | > 100 µM | 3 µM | > 100 µM | > 100 µM | 7.4 µM | > 100 µM | > 100 µM | > 250 µM | > 62.5 µM | > 100 µM | > 100 µM | > 100 µM | > 100 µM | > 100 µM | 2.5 µM | > 100 µM | 94 µM | 
Nc1nnc(SCC(=O)c2ccc(-c3ccccc3)cc2)s1 | > 100 µM | 79 µM | > 100 µM |  | > 100 µM | > 100 µM | > 100 µM | > 100 µM | > 100 µM | > 250 µM | > 62.5 µM | > 100 µM | > 100 µM | > 100 µM | > 100 µM | > 100 µM |  | > 100 µM | > 100 µM | 107 µM
O=C(NCCO)Nc1ccc2nc(-c3ccco3)c(-c3ccco3)nc2c1 | > 100 µM | 2.6 µM | > 100 µM | 6.5 µM | > 100 µM | > 100 µM | 15 µM | > 100 µM | > 100 µM | > 250 µM | > 62.5 µM | > 100 µM | > 100 µM | > 100 µM | > 100 µM | > 100 µM | 1.4 µM | > 100 µM | > 100 µM | 
